≈ marks a conversion by molar mass, not a printed value.
Legend:
[1] = system: Bifidobacterium breve; experiment: Antimicrobial activity against 90 mins oxgall-stressed Bifidobacterium breve ATCC 15700 after 18 hrs; type: functional
Procedure, shortened: (§1)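 Cells pelleted from mid-log MRS culture and resuspended in MRS (initial pH 6.5) with 0.3% (wt/vol) oxgall for 90 min anaerobically at 37°C. They were then regrown in MRS pH 6.5 for 24 h (footnote: 18 h) anaerobically and tested for MIC by the same broth microdilution assay. Median of four repetitions.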

[2] = system: Bifidobacterium longum; experiment: Antimicrobial activity against Bifidobacterium longum P/N 601377; type: functional
Procedure, shortened: (§2)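 Broth microdilution in MRS plus 0.05% L-cysteine-HCl. Mid-log culture adjusted to OD650 0.1, giving about 2.5 × 10^4 to 5.0 × 10^4 CFU/well, then added to twofold serial dilutions of agent. Plates incubated anaerobically at 37°C for 18 h and read at OD650. MIC is the lowest concentration matching the uninoculated blank OD, taken as the median of four repeats.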

[3] = system: Bifidobacterium bifidum; experiment: Antimicrobial activity against 90 mins hydrogen peroxide-stressed Bifidobacterium bifidum BB12 after 18 hrs; type: functional
Procedure, shortened: (§3)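 Stress applied for 90 min at 37°C under anaerobic conditions, using MRS (initial pH 6.5) containing H2O2 at each strain's own inhibitory concentration. The H2O2 level was set beforehand by microplate tolerance testing. Challenged cells were regrown in MRS for 24 h (footnote: 18 h) before MIC testing by broth microdilution. Median of four repetitions.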

[4] = system: Bifidobacterium breve; experiment: Antimicrobial activity against 60 min 1 M HCl-stressed Bifidobacterium breve ATCC 15700 after 18 hrs; type: functional
Procedure, shortened: (§4)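 Mid-log MRS culture pelleted and resuspended in MRS broth brought to pH 2.0 with 1 M HCl, held anaerobically at 37°C for 60 min, then subcultured in MRS (pH 6.5) for 24 h anaerobically before MIC testing by broth microdilution (as for unstressed cells). Table footnote gives 18 h anaerobic regrowth after the stress. MIC is the median of four repetitions.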

[5] = system: Bifidobacterium bifidum; experiment: Antimicrobial activity against 60 min 1 M HCl-stressed Bifidobacterium bifidum R0071 after 18 hrs; type: functional; procedure, shortened: as §4
[6] = system: Bifidobacterium bifidum; experiment: Antimicrobial activity against 90 mins oxgall-stressed Bifidobacterium bifidum R0071 after 18 hrs; type: functional; procedure, shortened: as §1
[7] = system: Bifidobacterium bifidum; experiment: Antimicrobial activity against Bifidobacterium bifidum ATCC 15696; type: functional; procedure, shortened: as §2
[8] = system: Bifidobacterium bifidum; experiment: Antimicrobial activity against Bifidobacterium bifidum BB12; type: functional; procedure, shortened: as §2
[9] = system: Bifidobacterium animalis; experiment: Antimicrobial activity against 90 mins hydrogen peroxide-stressed Bifidobacterium animalis ATCC 27536 after 18 hrs; type: functional; procedure, shortened: as §3
[10] = system: Bifidobacterium longum; experiment: Antimicrobial activity against Bifidobacterium longum ATCC 15707; type: functional; procedure, shortened: as §2
[11] = system: Bifidobacterium longum; experiment: Antimicrobial activity against 90 mins hydrogen peroxide-stressed Bifidobacterium longum ATCC 15708 after 18 hrs; type: functional; procedure, shortened: as §3
[12] = system: Bifidobacterium longum; experiment: Antimicrobial activity against 90 mins hydrogen peroxide-stressed Bifidobacterium longum P/N 601377 after 18 hrs; type: functional; procedure, shortened: as §3
[13] = system: Bifidobacterium pseudolongum; experiment: Antimicrobial activity against Bifidobacterium pseudolongum ATCC 25562; type: functional; procedure, shortened: as §2
[14] = system: Bifidobacterium bifidum; experiment: Antimicrobial activity against 60 min 1 M HCl-stressed Bifidobacterium bifidum BB12 after 18 hrs; type: functional; procedure, shortened: as §4
[15] = system: Bifidobacterium breve; experiment: Antimicrobial activity against 60 min 1 M HCl-stressed Bifidobacterium breve R0070 after 18 hrs; type: functional; procedure, shortened: as §4
[16] = system: Bifidobacterium breve; experiment: Antimicrobial activity against Bifidobacterium breve R0070; type: functional; procedure, shortened: as §2
[17] = system: Bifidobacterium breve; experiment: Antimicrobial activity against 90 mins oxgall-stressed Bifidobacterium breve R0070 after 18 hrs; type: functional; procedure, shortened: as §1
[18] = system: Bifidobacterium bifidum; experiment: Antimicrobial activity against Bifidobacterium bifidum R0071; type: functional; procedure, shortened: as §2
[19] = system: Bifidobacterium longum; experiment: Antimicrobial activity against Bifidobacterium longum ATCC 15708; type: functional; procedure, shortened: as §2
[20] = system: Bifidobacterium bifidum; experiment: Antimicrobial activity against 90 mins hydrogen peroxide-stressed Bifidobacterium bifidum R0071 after 18 hrs; type: functional; procedure, shortened: as §3
[21] = system: Bifidobacterium longum; experiment: Antimicrobial activity against 60 min 1 M HCl-stressed Bifidobacterium longum ATCC 15707 after 18 hrs; type: functional; procedure, shortened: as §4
[22] = system: Bifidobacterium bifidum; experiment: Antimicrobial activity against 90 mins oxgall-stressed Bifidobacterium bifidum BB12 after 18 hrs; type: functional; procedure, shortened: as §1
[23] = system: Bifidobacterium breve; experiment: Antimicrobial activity against 90 mins hydrogen peroxide-stressed Bifidobacterium breve R0070 after 18 hrs; type: functional; procedure, shortened: as §3
[24] = system: Bifidobacterium breve; experiment: Antimicrobial activity against 90 mins hydrogen peroxide-stressed Bifidobacterium breve ATCC 15700 after 18 hrs; type: functional; procedure, shortened: as §3
[25] = system: Bifidobacterium thermophilum; experiment: Antimicrobial activity against 60 min 1 M HCl-stressed Bifidobacterium thermophilum ATCC 25866 after 18 hrs; type: functional; procedure, shortened: as §4
[26] = system: Bifidobacterium thermophilum; experiment: Antimicrobial activity against 90 mins hydrogen peroxide-stressed Bifidobacterium thermophilum ATCC 25866 after 18 hrs; type: functional; procedure, shortened: as §3
[27] = system: Bifidobacterium thermophilum; experiment: Antimicrobial activity against Bifidobacterium thermophilum ATCC 25866; type: functional; procedure, shortened: as §2
[28] = system: Bifidobacterium longum; experiment: Antimicrobial activity against 60 min 1 M HCl-stressed Bifidobacterium longum P/N 601377 after 18 hrs; type: functional; procedure, shortened: as §4
[29] = system: Bifidobacterium thermophilum; experiment: Antimicrobial activity against 90 mins oxgall-stressed Bifidobacterium thermophilum ATCC 25866 after 18 hrs; type: functional; procedure, shortened: as §1
[30] = Antimicrobial activity against 90 mins oxgall-stressed Bifidobacterium infantis ATCC 15697 after 18 hrs; type: functional, Bifidobacterium longum subsp. infantis; settings: Bifidobacterium longum; procedure, shortened: as §1
[31] = system: Bifidobacterium longum; experiment: Antimicrobial activity against 90 mins hydrogen peroxide-stressed Bifidobacterium longum ATCC 15707 after 18 hrs; type: functional; procedure, shortened: as §3
[32] = system: Bifidobacterium breve; experiment: Antimicrobial activity against Bifidobacterium breve ATCC 15700; type: functional; procedure, shortened: as §2
[33] = system: Bifidobacterium longum; experiment: Antimicrobial activity against 90 mins oxgall-stressed Bifidobacterium longum ATCC 15707 after 18 hrs; type: functional; procedure, shortened: as §1
[34] = system: Bifidobacterium animalis; experiment: Antimicrobial activity against Bifidobacterium animalis ATCC 27536; type: functional; procedure, shortened: as §2
[35] = system: Bifidobacterium longum; experiment: Antimicrobial activity against 90 mins oxgall-stressed Bifidobacterium longum P/N 601377 after 18 hrs; type: functional; procedure, shortened: as §1
[36] = system: Bifidobacterium longum; experiment: Antimicrobial activity against 90 mins oxgall-stressed Bifidobacterium longum ATCC 15708 after 18 hrs; type: functional; procedure, shortened: as §1
[37] = system: Bifidobacterium longum; experiment: Antimicrobial activity against 90 mins oxgall-stressed Bifidobacterium longum R0175 after 18 hrs; type: functional; procedure, shortened: as §1
[38] = system: Bifidobacterium bifidum; experiment: Antimicrobial activity against 90 mins oxgall-stressed Bifidobacterium bifidum ATCC 15696 after 18 hrs; type: functional; procedure, shortened: as §1
[39] = system: Bifidobacterium longum; experiment: Antimicrobial activity against Bifidobacterium longum R0175; type: functional; procedure, shortened: as §2
[40] = Antimicrobial activity against 60 min 1 M HCl-stressed Bifidobacterium infantis ATCC 15697 after 18 hrs; type: functional, Bifidobacterium longum subsp. infantis; settings: Bifidobacterium longum; procedure, shortened: as §4
[41] = system: Bifidobacterium pseudolongum; experiment: Antimicrobial activity against 60 min 1 M HCl-stressed Bifidobacterium pseudolongum ATCC 25562 after 18 hrs; type: functional; procedure, shortened: as §4
[42] = system: Bifidobacterium pseudolongum; experiment: Antimicrobial activity against 90 mins oxgall-stressed Bifidobacterium pseudolongum ATCC 25562 after 18 hrs; type: functional; procedure, shortened: as §1
[43] = system: Bifidobacterium animalis; experiment: Antimicrobial activity against 90 mins oxgall-stressed Bifidobacterium animalis ATCC 27536 after 18 hrs; type: functional; procedure, shortened: as §1
[44] = system: Bifidobacterium longum; experiment: Antimicrobial activity against 60 min 1 M HCl-stressed Bifidobacterium longum R0175 after 18 hrs; type: functional; procedure, shortened: as §4
[45] = system: Bifidobacterium longum; experiment: Antimicrobial activity against 90 mins hydrogen peroxide-stressed Bifidobacterium longum R0175 after 18 hrs; type: functional; procedure, shortened: as §3
[46] = Antimicrobial activity against Bifidobacterium infantis ATCC 15697; type: functional, Bifidobacterium longum subsp. infantis; settings: Bifidobacterium longum; procedure, shortened: as §2
[47] = system: Bifidobacterium animalis; experiment: Antimicrobial activity against 60 min 1 M HCl-stressed Bifidobacterium animalis ATCC 27536 after 18 hrs; type: functional; procedure, shortened: as §4

MIC [1]: 3.9 µg/mL (≈ 12.1 µM)
MIC [2]: 3.9 µg/mL (≈ 12.1 µM)
MIC [3]: 1.9 µg/mL (≈ 5.88 µM)
MIC [4]: 62.5 µg/mL (≈ 193 µM)
MIC [5]: 7.8 µg/mL (≈ 24.1 µM)
MIC [6]: 3.9 µg/mL (≈ 12.1 µM)
MIC [7]: 1.9 µg/mL (≈ 5.88 µM)
MIC [8]: 1.9 µg/mL (≈ 5.88 µM)
MIC [9]: 3.9 µg/mL (≈ 12.1 µM)
MIC [10]: 15.6 µg/mL (≈ 48.3 µM)
MIC [11]: 3.9 µg/mL (≈ 12.1 µM)
MIC [12]: 1.9 µg/mL (≈ 5.88 µM)
MIC [13]: 7.8 µg/mL (≈ 24.1 µM)
MIC [14]: 1.9 µg/mL (≈ 5.88 µM)
MIC [15]: 3.9 µg/mL (≈ 12.1 µM)
MIC [16]: 7.8 µg/mL (≈ 24.1 µM)
MIC [17]: 3.9 µg/mL (≈ 12.1 µM)
MIC [18]: 1.9 µg/mL (≈ 5.88 µM)
MIC [19]: 31.2 µg/mL (≈ 96.6 µM)
MIC [20]: 1.9 µg/mL (≈ 5.88 µM)
MIC [21]: 7.8 µg/mL (≈ 24.1 µM)
MIC [22]: 1.9 µg/mL (≈ 5.88 µM)
MIC [23]: 1.9 µg/mL (≈ 5.88 µM)
MIC [24]: 1.9 µg/mL (≈ 5.88 µM)
MIC [25]: 3.9 µg/mL (≈ 12.1 µM)
MIC [26]: 1.9 µg/mL (≈ 5.88 µM)
MIC [27]: 7.8 µg/mL (≈ 24.1 µM)
MIC [28]: 1.9 µg/mL (≈ 5.88 µM)
MIC [29]: 3.9 µg/mL (≈ 12.1 µM)
MIC [30]: 0.98 µg/mL (≈ 3.03 µM)
MIC [31]: 1.9 µg/mL (≈ 5.88 µM)
MIC [32]: 7.8 µg/mL (≈ 24.1 µM)
MIC [33]: 1.9 µg/mL (≈ 5.88 µM)
MIC [34]: 7.8 µg/mL (≈ 24.1 µM)
MIC [35]: 1.9 µg/mL (≈ 5.88 µM)
MIC [36]: 0.98 µg/mL (≈ 3.03 µM)
MIC [37]: 1.9 µg/mL (≈ 5.88 µM)
MIC [38]: 3.9 µg/mL (≈ 12.1 µM)
MIC [39]: 7.8 µg/mL (≈ 24.1 µM)
MIC [40]: 0.98 µg/mL (≈ 3.03 µM)
MIC [41]: 3.9 µg/mL (≈ 12.1 µM)
MIC [42]: 0.98 µg/mL (≈ 3.03 µM)
MIC [43]: 1.9 µg/mL (≈ 5.88 µM)
MIC [44]: 3.9 µg/mL (≈ 12.1 µM)
MIC [45]: 1.9 µg/mL (≈ 5.88 µM)
MIC [46]: 62.5 µg/mL (≈ 193 µM)
MIC [47]: 1.9 µg/mL (≈ 5.88 µM)
Compound: O=C(N[C@H](CO)[C@H](O)c1ccc([N+](=O)[O-])cc1)C(Cl)Cl [CHLORAMPHENICOL]

From ChEMBL document CHEMBL1142148, “Antibiotic susceptibility profile of bifidobacteria as affected by oxgall, acid, and hydrogen peroxide stress” (2007)
